Screening data (PubChem BioAssay)
This excerpt belongs to a sample that is enriched for hits.
UPR XBP1 act: activators of adaptive arm of unfolded protein response (XBP1). CHO-XBP1 luciferase reporter, IRE1-XBP1 UPR activation, luminescence; percent of tunicamycin response, DMSO as zero. activation, % at 20 µM. hit rate 0.33% among 330,000;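 active means versus positive control, 20 µM dose yields 30% or more activation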;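 further: 100% = tunicamycin at 10 µg/mL and 0% = DMSO only wells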
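Signal: luciferase luminescence; Assay system: CHO-XBP1 luciferase reporter cells; Amount: one thousand reporter cells per well; Dosing: 20 µM single concentration, DMSO 1%; Benchmarks: high control tunicamycin 10 µg/mL final, low control DMSO vehicle only; Schedule: 6 h compound exposure at 37 °C, 5% CO2; Evaluation: percent activation relative to tunicamycin reference.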
TLR4-MyD88 BLA: inhibitors of human TLR4-MyD88 binding | hit rate 0.18% among 200,000 | O00206+Q99836 | inhibition, % at 8.4 µM | HeLa CL3-4 TLR4/MyD88 BLA complementation, FRET ratio | AID 861; in the data active means inhibition above about 25%;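 further: 0% = vehicle and 100% = reference inhibitor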
CHOP inhibitor: blocks CHOP induction under ER stress; CHO-K1 CHOP-promoter luciferase, tunicamycin-induced, 15-18 h; inhibition, % at 10 µM; hit rate 3.8% among 220,000;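 active means compounds that reduced the stress-induced luciferase reporter signal by more than about 70% of percent inhibition, limit read from the data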;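 further: 0% = tunicamycin plus vehicle and 100% = wells without tunicamycin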
NOD2-RIPK2 inh: NOD2-RIPK2 protein interaction inhibition. O43353. CHO BLA complementation NOD2-RIPK2, CCF4 ratio. inhibition, % at 4.98 µM. hit rate 0.38% among 360,000; in the data active means inhibition above about 21%;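 further: 0% = vehicle only and 100% = reference blocker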
Target sequence (O43353 whole entry, looked up): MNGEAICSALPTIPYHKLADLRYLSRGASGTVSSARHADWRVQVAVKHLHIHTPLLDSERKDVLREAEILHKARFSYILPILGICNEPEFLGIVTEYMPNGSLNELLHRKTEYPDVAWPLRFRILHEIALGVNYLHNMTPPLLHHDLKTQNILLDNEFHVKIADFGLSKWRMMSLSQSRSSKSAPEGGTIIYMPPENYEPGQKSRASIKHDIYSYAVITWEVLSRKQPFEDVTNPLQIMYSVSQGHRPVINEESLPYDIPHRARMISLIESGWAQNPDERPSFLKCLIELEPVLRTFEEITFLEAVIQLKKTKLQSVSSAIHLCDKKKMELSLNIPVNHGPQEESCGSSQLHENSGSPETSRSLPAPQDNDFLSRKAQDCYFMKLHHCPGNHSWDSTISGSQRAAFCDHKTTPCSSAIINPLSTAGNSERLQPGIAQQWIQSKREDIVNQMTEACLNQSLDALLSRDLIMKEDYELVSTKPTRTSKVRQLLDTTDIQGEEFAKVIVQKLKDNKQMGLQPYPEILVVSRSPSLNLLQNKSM
TLR9-MyD88 block: inhibitors of human TLR9-MyD88 binding. hit rate 0.21% among 340,000. AID 504734. inhibition, % at 4.98 µM. Q9NR96+Q99836. CHO BLA complementation TLR9-MyD88, CCF4 FRET ratio;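 active means inhibition above the mean over all tested compounds plus 3 SD, cut at about 21% in these data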;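 further: 0% = DMSO only wells and 100% = clavulanate BLA inhibitor control wells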
UPR CHOP act: apoptotic UPR (CHOP) activation | CHO-CHOP luciferase reporter, luminescence; percent of tunicamycin response over DMSO baseline | hit rate 0.34% among 330,000 | activation, % at 10 µM | AID 449763;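 active means at 10 µM dose, activation of 40% or more, normalized to positive control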;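 further: 100% = tunicamycin at 10 µg/mL and 0% = DMSO alone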
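Dosing – one dose, 10 µM in 0.5% DMSO · System – CHO-CHOP cells, stable luciferase reporter of PERK-eIF2a-CHOP signalling · Input – 500 cells/well · Control set – tunicamycin 10 µg/mL final as positive, DMSO-only wells as negative · Timing – 6 h compound treatment, 37 °C · Measure – % activation vs tunicamycin · Technique – luminescence read with Steady-Glo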
* hit, by the source's call; · = not tested or not shown.

SMILES	UPR XBP1 act	TLR4-MyD88 BLA	CHOP inhibitor	NOD2-RIPK2 inh	TLR9-MyD88 block	UPR CHOP act
CCOC(=O)c1cc(CC)sc1NC(=O)c1cc(OC)c(OC)c(OC)c1	1.8	-0.8	90.4*	7.1	5.7	-1.3
COc1ccc(OCC(=O)O/N=C(\N)Cc2ccc(Cl)cc2)cc1	-1.9	-0.3	10.3	-4.8	5.5	2.8
CC(=O)NC(NC(=S)Nc1ccc(C)cc1C)C(Cl)(Cl)Cl (stereo not given)	-1.3	·	-2.3	-1.4	6.8	-0.5
COc1ccc(-c2csc3ncnc(N4CCN(c5ccc(OC)cc5)CC4)c23)cc1	-5.8	·	·	-11.6	-22.6	0.6
Cc1cccnc1NC(=O)c1c(O)c2cccc3c2n(c1=O)CCC3	1.1	15.2	79.6*	-8.2	-11.1	-1.3
COc1ccc(-c2[nH]ncc2-c2ccc(Cl)cc2)c(O)c1	-1.1	-0.4	85.7*	-6.2	-14.6	-1.0
O=[N+]([O-])c1nn(-c2ccc3c(c2)OCCO3)n(O)c1=NC1CCCCC1	-0.8	11.3	86.9*	-7.0	-2.2	3.7
O=C(CSCc1ccc(Br)cc1)Nc1ccc(S(=O)(=O)N2CCOCC2)cc1	-3.3	-4.0	24.0	2.0	-4.8	-2.0
CCOC(=O)c1c(N)sc(C(O)(C(F)(F)F)C(F)(F)F)c1-c1ccccc1	-0.6	-3.5	104.7*	-2.7	-6.3	-0.3
O=C(O)COc1cccc(NC(=O)c2ccccc2)c1	-0.2	-7.5	-8.8	-5.3	7.5	0.6
C=CCSc1nnc2n(CCc3ccccc3)c(=O)c3c4c(sc3n12)COC(C)(C)C4	-2.7	2.4	70.8*	-10.8	-5.2	0.9
CC(=O)n1nc(-c2ccccc2)nc1NCc1ccc(F)cc1	3.6	-4.5	73.8*	8.8	2.9	-0.1
O=C(/C(N=Nc1cccc([N+](=O)[O-])c1)=C(/O)c1ccc(Br)cc1)C(F)(F)F	10.2	·	70.1*	2.7	·	18.9
COc1ccc(C(=O)/C=C/c2cn(CN3CCN(C)CC3)c3ccccc23)cc1	3.2	18.1	27.7	20.9*	11.9	2.9
COc1ccc(/C(C)=N/OC/C(O)=C(\C#N)c2nc3ccccc3[nH]2)cc1OC	-2.3	-8.7	39.1	-6.1	-16.2	-1.3
O=C1CCCC/C1=C/Nc1cccc(C(F)(F)F)c1	0.3	-17.9	-18.8	-18.2	9.0	1.2
O=C(CN(Cc1ccco1)C(=O)c1ccc(Cl)cc1)Nc1ccc(Cl)c(Cl)c1	-0.1	-4.2	92.8*	-2.0	0.8	1.6
CC1(C)Cc2c(cnn2-c2ccccc2)C(=O)/C1=N\NC(=O)c1ccncc1	-0.6	-9.2	·	-2.3	1.0	-0.6
O=C(CSc1nc2ccc(Cl)cc2[nH]1)Nc1ccc2c(c1)CCC2	-2.1	6.7	71.1*	-6.9	4.6	1.9
NC(=O)C1CCN(C(=O)CCSCc2ccccc2)CC1	-6.1	·	·	-6.8	3.3	1.3
CSc1ccc(OC2(C)CCN(Cc3cc4ccccc4o3)C2)cc1 (stereo not given)	·	·	·	-4.7	·	·
COc1ccc2oc(C(=O)OC/C(O)=C(\C#N)c3nc4ccccc4[nH]3)c(C)c2c1	-0.3	·	95.2*	-9.0	-0.9	-1.5
OC(CNCCC1C=Nc2ccccc21)Cn1c2ccc(Cl)cc2c2cc(Cl)ccc21 (stereo not given)	·	-2.0	108.6*	11.4	-3.4	·
CCOc1ccccc1NC(=O)COC(=O)c1nc2nccc(C)n2n1	1.7	·	·	-11.7	-2.2	0.5
Cc1ccc(-c2cc(-c3ccc(F)cc3)c(C#N)c(N)n2)o1	0.1	-23.7	-21.9	-16.3	6.8	-0.3
SMILES	UPR XBP1 act	TLR4-MyD88 BLA	CHOP inhibitor	NOD2-RIPK2 inh	TLR9-MyD88 block	UPR CHOP act
O=C(Nc1cc([N+](=O)[O-])ccc1Cl)C(Sc1ccccc1)c1ccccc1 (stereo not given)	-5.5	8.2	56.5	-10.5	2.0	-2.6
COc1ccccc1Nc1nc(N)nc(CN2CCN(c3ccccc3F)CC2)n1	0.9	-5.7	83.3*	-2.2	7.6	-0.4
C=CCC1(CC=C)CCCN1C(=O)C1CCC(=O)N(Cc2ccc(Cl)cc2)C1 (stereo not given)	·	·	·	6.5	-5.6	·
C=CCOC(=O)C1=C(C)NC(SCC(N)=O)=C(C#N)C1c1ccc(C)cc1 (stereo not given)	-1.6	·	19.2	-0.8	-2.5	0.8
CCCCCc1cc(=O)oc2c(C(CCN(CC)CC)c3cc(OC)c(OC)c(OC)c3)c(OC)cc(OC)c12 (stereo not given)	2.5	·	70.9*	12.9	9.4	3.4
O=c1c2ccccc2[nH]c(=S)n1C1CCCCC1	5.0	-5.2	40.3	-8.0	8.6	-2.6
CSc1ccc(NC(=O)C2(C)CCN2C(=O)c2cc(C)n(C)n2)cc1 (stereo not given)	·	·	·	-1.8	·	·
CC(C)(C)c1ccc(C(=O)N2CCC2(C)C(=O)NCc2cccs2)cc1 (stereo not given)	·	·	·	-1.9	·	·
Fc1cc(Cl)cc2ccc(-c3ccccc3)nc12	·	·	·	-7.7	·	·
CCOc1ccc(C(C)=O)cc1CSC(=N)N	-2.5	10.3	1.7	-6.8	-3.6	-0.3
O=C(Nc1nnc([C@@H]2C[C@H](O)[C@@H](CO)O2)s1)Nc1ccc(F)cc1F	·	·	·	-10.8	·	·
Cc1ccc(-c2[nH]nc(N)c2N=Nc2cccc(Cl)c2C)cc1	·	9.2	92.2*	20.3	13.3	·
COc1ccc(-c2cn[nH]c2-c2ccc(OC)cc2O)cc1	-2.7	·	·	-1.6	0.1	-1.3
O=C(CNC(=O)C12CC3CC(CC(C3)C1)C2)N1CCCC(C(F)(F)F)C1 (stereo not given)	·	·	·	6.4	2.9	·
OCC1(Cc2ccccc2)CCN(Cc2cnc(-c3ccc(Cl)cc3)nc2)CC1	0.2	-3.4	73.1*	0.5	-0.8	0.9
COc1ccc(/C=N/Nc2cc(C)nc3ccccc23)cc1	2.5	·	·	10.5	-0.2	2.4
CCc1c(C)sc(NC(=O)c2cc(-c3ccc(OC)c(OC)c3)on2)c1C#N	-1.6	-6.0	83.3*	-3.9	-7.5	-2.1
Cc1ccc(C(=O)NCC(=O)OCC(=O)c2cc(C)n(Cc3ccco3)c2C)cc1	-0.3	-0.5	14.7	-6.2	-15.7	6.6
COc1ccc(NC(=O)c2cc3n(n2)C(C(F)(F)F)CC(c2ccc4c(c2)OCO4)N3)cc1OC (stereo not given)	-2.8	15.1	62.4	0.2	4.9	-0.1
Cn1c(SCC(=O)NCC2CCCO2)ncc(C(=O)Nc2ccccc2)c1=O (stereo not given)	-0.1	·	·	-2.3	-1.6	11.1
COc1cccc(CN(C)C[C@H]2OCc3cnnn3CCCC(=O)N([C@H](C)CO)C[C@@H]2C)c1	·	·	·	7.8	-4.4	·
Cc1cc(C)cc(-n2c3nc4ccccc4nc3c3c(=O)n(Cc4ccco4)cnc32)c1	-0.5	13.3	103.1*	5.7	-5.4	-1.6
